# This is a sample that favours compounds with a hit; in the whole collection about 1.2% have one here.
# TRPML3 agonist – activates the human TRPML3 channel | HEK293 TRPML3-YFP, Fluo-8 calcium fluorescence; 100% = the carbachol control signal | AID 1448 | 220,000 tested, 0.29% active | activation, % at 3 µM;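 active = activation above its plate's cutoff, the mean activation of the plate's test wells plus 3 SD, cut at about 12% in these data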;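 note: 0% = DMSO only wells and 100% = carbachol wells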
# Target sequence (Q8TDD5 whole entry, looked up): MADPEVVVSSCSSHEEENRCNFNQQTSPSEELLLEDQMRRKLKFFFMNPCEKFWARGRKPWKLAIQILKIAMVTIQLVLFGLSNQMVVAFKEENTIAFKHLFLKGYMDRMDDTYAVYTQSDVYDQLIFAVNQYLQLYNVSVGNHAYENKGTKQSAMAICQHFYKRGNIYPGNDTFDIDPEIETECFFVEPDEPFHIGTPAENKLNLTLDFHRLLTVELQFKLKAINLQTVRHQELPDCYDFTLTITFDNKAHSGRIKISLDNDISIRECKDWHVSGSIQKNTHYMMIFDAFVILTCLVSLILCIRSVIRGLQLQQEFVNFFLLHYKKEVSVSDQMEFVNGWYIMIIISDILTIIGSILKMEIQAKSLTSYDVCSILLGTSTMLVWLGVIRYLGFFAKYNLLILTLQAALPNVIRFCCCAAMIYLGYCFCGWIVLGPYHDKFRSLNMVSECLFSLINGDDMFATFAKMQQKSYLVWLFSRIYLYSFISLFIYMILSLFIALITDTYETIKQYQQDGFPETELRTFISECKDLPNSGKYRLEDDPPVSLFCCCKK
#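 Test system: HEK293 cells stably carrying human TRPML3-YFP; Doses: single dose, 3 µM final nominal compound, 0.3% DMSO final; Schedule: dye loading 1 h 37 °C then 30 min ambient, 125 s read; Technique: Fluo-8 calcium fluorescence; Benchmarks: high control carbachol 87 µM, low control DMSO.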
# M1 PAM parental – M1 PAM counterscreen hit in parental CHO-K1 cells; ATP EC20, Fluo-8 calcium fluorescence; 0% at ATP EC20, 100% at ATP max; 360,000 tested, 0.02% active; activation, % at 3 µM;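 active = activation above the run cutoff, the mean activation of all test compounds plus 3 SD, cut at about 40% in these data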;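 note: peak over basal fluorescence ratio in a 140 s read after ATP addition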
# zfTRPN1 agonist – agonists of zebrafish TRPN1 channel; HEK293 zebrafish TRPN1-YFP, Fluo-8 calcium fluorescence; 100% = response to 87 µM carbachol; 220,000 tested, 0.18% active; activation, % at 3 µM; AID 1424;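 active = activation above its plate's cutoff, the mean activation of test wells on that plate plus 3 SD, cut at about 19% in these data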;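 note: 0% = DMSO alone and 100% = 87 µM carbachol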
#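 Material – zebrafish TRPN1-YFP in HEK293 cells · Doses – 3 µM single point · Schedule – dye 1 h 37 °C plus 30 min RT · Signal – Fluo-8 calcium fluorescence, excitation 470-495 nm, emission 515-575 nm · Read-out – % activation versus carbachol response · Control set – carbachol high, DMSO low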
# CHO-K1 Ca antag – nonselective inhibitor or artifact in parental CHO-K1 cells; ATP-induced calcium, Fluo-8 fluorescence; inhibition, % at 3 µM; 360,000 tested, 0.6% active;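 active = inhibition above a per-plate cutoff, the plate's mean sample inhibition plus 3 SD, cut at about 24% in these data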;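 note: 0% = DMSO plus EC80 ATP and 100% = DMSO alone without ATP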
# M1 ag parental – nonselective activator or artifact in parental CHO-K1 cells; Fluo-8 calcium fluorescence; scaled to maximal ATP response, vehicle zero; activation, % at 3 µM; 360,000 tested, 0.48% active; AID 602248; in the data active = activation above about 15%;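 note: untransfected CHO-K1 host cells lacking M1 receptor as counterscreen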
# Active calls of the source: *; · = no result given.
SMILES,TRPML3 agonist,M1 PAM parental,zfTRPN1 agonist,CHO-K1 Ca antag,M1 ag parental
CCOC(=O)c1ccc(NC(=O)Nc2ccc(F)cc2)cc1,10.2,-5.8,20.9*,48.6*,12.2
CCOC(=O)c1sc(=S)n(C)c1NC(=O)c1ccc(OC)cc1,-0.3,10.2,-0.3,-6.0,-0.4
NC(=O)CSc1nc2ccccc2n1Cc1ccccc1,0.1,17.2,1.5,0.1,22.5*
CC(C)(C)c1cc(C(=O)NNC(=O)Nc2cccc(Cl)c2)n(Cc2ccccc2)n1,-1.0,-22.8,-2.5,29.3*,0.2
CN(CC(=O)Nc1ccccc1Cl)C(=O)c1cccc(S(=O)(=O)N2CCN(c3ccccc3)CC2)c1,·,-18.0,·,28.3*,4.9
COC(=O)CCN(C(=O)c1ccc(N2CCCCC2)c([N+](=O)[O-])c1)c1ccccn1,0.9,10.3,-0.5,7.1,20.1*
Cc1ccc2nc(-c3ccccc3)cc(C(=O)NCCCn3ccnc3)c2c1,-0.4,10.5,3.7,1.3,2.7
O=C(Nc1nnc([C@@H]2C[C@H](O)[C@@H](CO)O2)s1)Nc1cccc2c1CCCC2,·,23.7,·,-4.5,0.1
O=C(NCc1ccccc1Cl)c1ccc2sc([C@@H]3O[C@H](CO)[C@H](O)[C@H](O)[C@H]3O)nc2c1,·,7.3,·,-2.8,0.3
CCCn1c(SC(C)C(=O)NC2CCCC(C)C2C)n[nH]c1=O (centres undefined),·,11.0,·,-12.3,0.8
C=CCN(CC=C)C(=O)C1c2ccccc2Oc2ccccc21,·,19.2,·,-13.5,-0.5
CCc1n[nH]c(=S)n1/N=C/c1c(O)ccc2ccccc12,·,7.3,·,-1.5,0.4
COC(=O)c1sccc1NC(=O)Nc1ccc(C)c(C)c1,·,-0.4,·,-2.7,-0.1
O=C(Nc1cccc([N+](=O)[O-])c1)NC1CCCCCCC1,·,14.6,·,2.2,16.3*
CC1(C(=O)Nc2ccc3[nH]ncc3c2)CCN1C(=O)C/C=C/c1ccccc1 (centres undefined),·,15.0,·,-7.6,2.2
CCc1ccccc1NC(=O)Nc1cc(F)ccc1F,0.7,6.1,1.5,12.6,25.4*
O=NN(CCCl)C(=O)NCC1=C[N+](=O)CC=C1,·,3.5,·,-8.3,1.1
COc1ccc(N=C2C(=O)Nc3ccc(C)c(Br)c32)cc1,·,-20.9,·,25.8*,-0.7
Cn1c(=O)c(N)c2c3c(c(Br)ccc31)C(=O)c1ccccc1-2,1.8,13.6,3.2,0.8,31.7*
CC(NC(=O)COC(=O)c1ccccc1O)c1ccccc1 (centres undefined),·,4.3,·,-2.3,1.0
O=C(COC(=O)c1cc(=O)[nH]c2ccccc12)c1ccccc1,-0.7,15.7,-1.7,-13.5,1.6
CC1CN(C(=O)c2ccc(NS(=O)(=O)c3cccc(Cl)c3)cc2)CC(C)O1 (centres undefined),·,8.2,·,-9.0,1.4
CN1CC(O)(C(O)C(O)C(O)CO)SC1=S (centres undefined),·,1.8,·,-1.3,0.0
CCOCCC(=O)Nc1ccc2c(c1)c(=O)n(C)n2Cc1cccc(C(F)(F)F)c1,·,6.8,·,-12.9,1.4
O=C1c2cccc3cccc(c23)C(=O)N1c1ccc(O)cc1,·,-26.8,·,18.3,-0.5
SMILES,TRPML3 agonist,M1 PAM parental,zfTRPN1 agonist,CHO-K1 Ca antag,M1 ag parental
COc1cc(/C=C(\C#N)c2nc3ccc(C)cc3[nH]2)c([N+](=O)[O-])cc1OC,-0.7,18.7,-1.6,-8.6,0.0
N#CC1=C(N)OC2=C(C(=O)CCC2)C1c1cc2c(cc1Br)OCO2 (centres undefined),·,-9.5,·,28.5*,-0.1
Cn1c(SCc2ccccc2Cl)nnc1-c1cnccn1,0.3,-5.5,-1.5,23.8*,-0.1
FC(F)(F)c1cnc2c(c1)[nH]c(=S)n2-c1ccc(Cl)cc1,·,5.5,·,1.6,15.8*
Cc1ccc(C(=Cc2ccc([N+](=O)[O-])cc2)C(=O)O)cc1,·,1.3,·,-0.4,0.3
Cc1cc(/C=C2/C(=O)N(C)C(=S)N2C)ccc1N1CCCC1,4.0,-10.6,7.4,8.1,3.0
O=C(Nc1ccccc1)Nc1nc(-c2ccccc2)cs1,0.8,-7.3,2.2,23.2,9.4
COc1ccccc1CNc1nc(Nc2cccc(-c3cnco3)c2)c2sccc2n1,·,-13.0,·,8.5,5.3
Cc1ccc2c(c1)CCO[C@@]21O[C@H](CCO)C[C@H](O)[C@H]1O,·,24.2,·,3.9,5.2
O=C(Nc1ccc(Cl)c(S(=O)(=O)N2CCOCC2)c1)c1ccc(OCC2CCCO2)cc1 (centres undefined),7.4,-16.6,14.1,24.0*,10.9
Cc1cccc(N2C(=O)c3cccc4c(N(C)CCO)ccc(c34)C2=O)c1,30.3*,-6.8,38.6*,9.6,19.8*
O=S1(=O)N[C@H](Cc2ccccc2)COc2cc(N3CCC[C@H]3CO)ccc21,·,10.3,·,-6.5,0.6
Cn1c(N2CCN(C(c3ccccc3)c3ccccc3)CC2)nc2ccccc21,·,-18.2,·,24.5*,1.4
Cc1ccc(N2CC(C(=O)Nc3cc(S(=O)(=O)N4CCCCC4)ccc3C)CC2=O)cc1 (centres undefined),·,-3.6,·,-1.4,0.1
Cc1cc2oc(C(=O)Nc3ccc(S(N)(=O)=O)cc3)c(C)c2cc1Cl,1.3,-10.6,1.0,27.9*,-0.6
CN(C)/C=N/c1cc(=O)[nH]c(=O)n1CC1CC1,0.7,10.2,0.3,-17.1,0.4
COc1ccc(C(=O)Nc2ccc(Cl)c(S(=O)(=O)N3CCOCC3)c2)cc1,·,1.8,·,-5.9,17.3*
CC(Sc1nc(N)cc(=O)[nH]1)C(=O)Nc1sc2c(c1C#N)CCCC2 (centres undefined),0.6,-15.6,3.5,29.5*,0.8
Clc1ccc(-c2nc3c4ccccc4ccn3c2Cc2ccsc2)cc1,·,7.3,·,-18.3,0.0
CCOc1ccc(CCN2C(=S)N([C@@H](Cc3ccc(O)cc3)CN3CCC[C@@H]3CN3C(=S)NC[C@@H]3Cc3ccccc3)C[C@@H]2Cc2ccc(O)cc2)cc1,·,-4.7,·,10.0,0.3
C=CCOn1c(=O)c(-c2cccs2)[n+]([O-])c2ccccc21,0.9,-9.6,0.3,28.3*,0.1
CN(C)c1ccc(/C=C/C(=O)c2cccc(Br)c2)cc1,91.9*,4.8,163.5*,39.8*,53.5*
O=C(Nc1nnc(SCc2ccc(Cl)cc2)s1)C1CCCO1 (centres undefined),0.3,-9.1,-1.6,30.6*,0.0
CCCS(=O)(=O)NC(=O)C1(C)CCN(C(=O)/C=C/c2ccccc2)C1 (centres undefined),·,-9.1,·,2.8,0.0
CC1=C(C(=O)Nc2ccc(F)cc2)C(c2ccncc2)C2=C(CCCC2=O)N1 (centres undefined),0.9,-6.9,0.6,23.7*,-0.3
Nc1ncnc2c1ncn2[C@@H]1O[C@H](COP(=O)(O)OP(=O)(O)OP(=O)(O)O)[C@@H](O)[C@H]1O,·,4.6,·,-0.7,36.7*
CC(CCc1ccccc1)NC(=O)c1cccs1 (centres undefined),0.1,-18.0,0.6,28.9*,-0.2
O=C(Nc1cccc(C(F)(F)F)c1)Nc1nnc([C@@H]2C[C@H](O)[C@@H](CO)O2)s1,·,-6.3,·,4.1,-0.1

# Bioassay records: PubChem BioAssay, The Scripps Research Institute Molecular Screening Center
